Screens: PubChem, several laboratories
This is a sample that favours compounds with a hit; in the whole collection about 3.4% have one here.
TMEM16A act – TMEM16A chloride channel activators or potentiators, primary screen, cell-based, HTS; Anoctamin-1 (Mus musculus), Q8BHY3; HEK293 TMEM16A/YFP-H148Q/I152L, iodide quench fluorescence; active compounds read low; B-score at 10 µM; 340,000 compounds, 0.3% hits;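 active = fluorescence-ratio B-score plate-corrected deviation score at least 3 library SD below zero, with starting fluorescence score within 5 deviations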;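 note: channel opened by trigger with iodide after compound preincubation; score built on the fluorescence ratio of max minus min over baseline; more negative score means more quench and so TMEM16A activation or potentiation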
CHT allo act – CHT positive allosteric modulators, primary screen, cell-based, membrane potential dye, choline EC20; High affinity choline transporter 1 (Homo sapiens), Q9GZV3; CHT-expressing cells; active compounds read high; LV-AA mutant CHT in HEK293 cells; B-score at 10 µM; 310,000 compounds, 0.49% hits;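 active = initial fluorescence not abnormally high and integrated response B-score, plate-corrected, over 3 SD above library mean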
Target sequence (Q9GZV3 whole entry, looked up): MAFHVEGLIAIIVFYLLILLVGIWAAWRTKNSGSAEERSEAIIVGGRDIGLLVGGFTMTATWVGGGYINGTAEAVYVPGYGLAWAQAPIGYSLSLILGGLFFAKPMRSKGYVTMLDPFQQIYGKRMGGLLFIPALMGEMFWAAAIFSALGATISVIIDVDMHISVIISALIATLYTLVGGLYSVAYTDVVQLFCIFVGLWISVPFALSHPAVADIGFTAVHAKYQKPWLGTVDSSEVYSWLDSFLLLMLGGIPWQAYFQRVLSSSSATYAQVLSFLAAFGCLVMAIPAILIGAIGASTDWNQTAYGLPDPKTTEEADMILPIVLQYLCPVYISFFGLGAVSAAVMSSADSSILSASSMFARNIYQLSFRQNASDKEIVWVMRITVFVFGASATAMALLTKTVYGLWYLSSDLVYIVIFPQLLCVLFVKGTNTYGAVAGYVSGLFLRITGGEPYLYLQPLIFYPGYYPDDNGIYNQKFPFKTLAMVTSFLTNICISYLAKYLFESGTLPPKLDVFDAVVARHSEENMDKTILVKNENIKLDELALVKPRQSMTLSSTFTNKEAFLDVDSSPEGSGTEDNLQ
IMP-1 inh – IMP-1 metallo-beta-lactamase inhibitors, primary screen, biochemical, epi-absorbance readout, Pseudomonas aeruginosa enzyme; inhibition, % at 5.6 µM; metallo-beta-lactamase IMP-1 (Pseudomonas aeruginosa); purified IMP-1, nitrocefin hydrolysis, epi-absorbance fluorescence; 290,000 compounds, 0.45% hits;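 active = inhibition above the mean plus 3 SD of all compounds in the same screening run, cut at about 4.5% in these data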
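System: Purified IMP-1 | Read-out basis: Percent enzyme inhibition | Controls: IMP-1 with DMSO as 0%, enzyme-free DMSO as 100% | Replicates: One well per compound | Doses: 5.6 µM nominal single concentration | Detection: Epi-absorbance fluorescence, 480 nm excitation, 530 nm emission | Incubation: 25 °C, 15 min preincubation, 25 min reaction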
VIM-2 inh – VIM-2 metallo-beta-lactamase inhibitors, primary screen, biochemical, epi-absorbance readout, Pseudomonas aeruginosa enzyme; purified VIM-2, nitrocefin hydrolysis, epi-absorbance fluorescence; inhibition, % at 5.6 µM; 290,000 compounds, 0.89% hits; AID 1527, 2009;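 active = inhibition above the mean of all tested compounds plus 3 SD, cutoff set per screening run, cut at about 7.5% in these data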;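 note: red hydrolysis product quenches plate fluorescence so inhibitors raise well fluorescence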
CHT block – inhibitors of human choline transporter CHT; High affinity choline transporter 1 (Homo sapiens), Q9GZV3; 310,000 compounds, 0.86% hits; CHT-expressing cells, membrane potential dye, choline response; active compounds read low; B-score at 10 µM;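 active = B-score over 3 SD under the library average, and starting fluorescence ratio not unusually high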;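 note: choline stimulus applied at its EC90 after an EC20 pre-addition; B-score computed on integrated fluorescence ratio after choline addition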
ANO1 block – TMEM16A chloride channel inhibitors, primary screen, cell-based, HTS | Anoctamin-1 (Mus musculus), Q8BHY3 | HEK293 TMEM16A/YFP iodide influx fluorescence, ionomycin | normalized B-score (activity score, 25-100; higher = stronger inhibition) at 10 µM | 310,000 compounds, 1.2% hits | AID 588511, 2011;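 active = ratio plate-corrected score three or more library SD toward inhibition, starting fluorescence score within five deviations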;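 note: score derived from kinetic fluorescence span divided by baseline fluorescence per well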
CHT block conf – CHT inhibitors, confirmation, cell-based, membrane potential dye, duplicate | shares compounds with CHT block | CHT-expressing cells, choline membrane potential dye; LV-to-AA substituted CHT, HEK293 cells | CHT activity remaining % of control (active compounds read low), % at 10 µM | 2,400 compounds, 70% hits | AID 493221, 2011;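 active = choline transporter activity left, mean of duplicates at 10 µM, below buffer-only control mean minus 3 SD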;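 note: depolarization triggered by choline at its EC90 following an EC20 pre-addition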
HEK293 CHT ctr – membrane potential effects in parental HEK293, counter-screen for CHT inhibitor project, cell-based, membrane potential dye | shares compounds with CHT block | choline response; active = decrease or increase beyond buffer ±3SD | membrane potential ratio readout (active if shifted either direction beyond buffer ±3SD; no single direction) at 10 µM | 2,400 compounds, 4% hits | AID 493222, 2011;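 note: parental cells lack the transporter so any hit is non-specific; ratio is peak minus trough fluorescence over baseline after EC90 choline challenge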
Hits are given with their value; 0 = inactive; - = no result given.

SMILES	TMEM16A act	CHT allo act	IMP-1 inh	VIM-2 inh	CHT block	ANO1 block	CHT block conf	HEK293 CHT ctr
CSCC[C@@H](C(=O)NCCCCCCCCCCC(=O)N1CCN(C(=O)OC(C)(C)C)CC1)n1cc(CCO)nn1	0	0	-	-	-6.37	0	40.0%	0
CCn1c(SCc2nc3scc(-c4ccccc4)c3c(=O)[nH]2)nnc1-c1cccs1	0	0	0	0	-7.32	100	0	0
CC(C)(C)c1ccc(/C=C(\C#N)C(=O)NC2CC2)cc1	0	0	-	-	0	0	-	-
CCOC(=O)C1CCCN(C/C(O)=C(\C#N)c2nc(-c3ccc(Cl)cc3)cs2)C1 (configuration not stated)	0	0	0	0	-5.7	0	0	0
CC(Oc1cccc(Cl)c1)C(=O)N1CCCN(C)CC1 (configuration not stated)	0	0	0	0	0	0	-	-
Nc1nnc(-c2ccncc2)s1	0	0	0	0	0	0	-	-
Cc1ccc(NC(=S)NNc2ncc(C(F)(F)F)cc2Cl)c(C)c1	0	0	0	0	0	0	-	-
CC1CCCN(CCOCCOc2ccc(Br)cc2Cl)C1 (configuration not stated)	0	0	0	0	0	0	-	-
CCCCn1c(=O)[nH]c(=O)c2c1nc(CN1C(=O)c3ccccc3S1(=O)=O)n2CCC	0	0	0	0	0	0	-	-
O=C(O)c1ccc(Cl)c2c1C1C=CCC1C(c1ccccn1)N2 (configuration not stated)	-	0	0	0	0	0	-	-
COc1ccc(CNC(=O)COc2cc3c(c4oc(=O)cc(C)c24)CCC(C)(C)O3)cc1	0	0	0	0	0	0	-	-
Cc1ccc(S(=O)(=O)N2CCN(C(=O)COC(=O)CSc3ccc(C)c(C)c3)CC2)c(C)c1	0	-	-	-	-	-	-	-
CCc1oc(C(=O)O)cc1COC	-	0	0	0	-10.9	0	0	0
C/C(=N\OCC(=O)Nc1ccccc1C(=O)O)c1cccs1	0	0	0	0	-6.17	0	44.3%	0
CCc1ccc(S(=O)(=O)NCc2cn3cccc(C)c3n2)s1	0	0	0	0	-5.4	0	45%	0
CC(C)c1ccc(NC(=O)C2CC(=O)N(C3CCCC3)C2)cc1 (configuration not stated)	0	0	0	0	0	0	-	-
CC1(C(=O)NNC(=O)c2cccc([N+](=O)[O-])c2)CC1(Br)Br (configuration not stated)	0	0	0	0	0	0	-	-
Cc1nnc(SCC(=O)c2c(N)n(C3CC3)c(=O)[nH]c2=O)n1-c1ccccc1	0	-	-	-	-	-	-	-
Cc1c(NC(=S)NC(=O)c2ccc(COc3ccccc3)cc2)cccc1C(=O)O	0	0	0	0	-6.3	0	0	0
CCCCn1c(=O)[nH]c(=O)c2c1nc(Cn1ncc(Cl)c(Cl)c1=O)n2CCC	0	0	0	0	-6.14	0	52.7%	0
O=[N+]([O-])c1c(N2CCN(CCO)CC2)nc2ccccn12	0	0	0	0	0	0	-	-
OCCOc1cccc(CN2CCC(CO)(CCOc3ccccc3)CC2)c1	0	0	0	0	-10.2	0	0	0
O=C1NC(=O)C(=Cc2ccccc2[N+](=O)[O-])S1	0	-	-	-	-	-	-	-
CCOc1ccc(NC(=O)CSc2ccc(-c3cccnc3)nn2)cc1	0	0	0	0	0	0	-	-
CC(C)c1ccc(OCC(=O)Nc2ccccc2C(=O)N2CCOCC2)cc1	0	0	0	0	0	0	-	-
